From ChEMBL document CHEMBL1240480, “Design, synthesis and biological evaluation of L-dopa amide derivatives as potential prodrugs for the treatment of Parkinson's disease” (Eur J Med Chem, 2010) come the findings set out here.

Data set [1] deals with Rattus norvegicus. Put plainly: Antiparkinsonian activity in 6-hydroxydopamine lesioned Wistar rat assessed as duration of rotation per 10 mins at 20.97 mg/kg, po. In kind it is functional. The method in brief: (§1)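 The 6-OHDA-lesioned male Wistar rats were apomorphine-screened (>6 turns/min) and given benserazide 10 mg/kg, then a saline-vehicle dose of 63.4 µmol/kg ip or po (n=4–8). Rotations were counted per 10 min for 4 h. Duration of activity was the time turning >10 turns per 10 min, expressed as % of the L-dopa effect.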

The test system of data set [2] is Rattus norvegicus. Put plainly: Antiparkinsonian activity in 6-hydroxydopamine lesioned Wistar rat assessed as number of rotation per 10 mins at 20.97 mg/kg, po. Format: functional. The procedure, abridged: (§2)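 Rotometer assay in unilaterally 6-OHDA-lesioned male Wistar rats (apomorphine-confirmed, >6 turns/min). Benserazide 10 mg/kg was given, followed by compound at 63.4 µmol/kg ip or po in saline (n=4–8 per treatment). Rotations were recorded per 10 min for 240 min. Peak (maximum) rotations per 10 min were taken and expressed relative to L-dopa.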

In data set [3] the test system is Rattus norvegicus. The data set is described as follows: Antiparkinsonian activity in 6-hydroxydopamine lesioned Wistar rat assessed as area under curve measured as number of rotation per 10 mins at 20.97 mg/kg, po. In kind it is functional. The method in brief: (§3)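 Male Wistar rats were given desipramine (25 mg/kg ip) and then a unilateral 6-OHDA injection (8 µg free base) into the left medial forebrain bundle. Lesions were confirmed ≥2 weeks later by apomorphine (0.5 mg/kg sc), accepting rats with >6 turns/min. Rats (n=4–8) received benserazide 10 mg/kg and 30 min basal recording, then drug at 63.4 µmol/kg ip or po in saline. Contraversive rotations were counted per 10 min over 240 min. AUC was calculated and expressed as % of the L-dopa effect.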

Data set [4] has as its system Rattus norvegicus. Put plainly: Antiparkinsonian activity in 6-hydroxydopamine lesioned Wistar rat assessed as area under curve measured as number of rotation per 10 mins at 21.86 mg/kg, po. In kind it is functional. The method in brief: as §3
For data set [5], the system named is Rattus norvegicus. Put plainly: Antiparkinsonian activity in 6-hydroxydopamine lesioned Wistar rat assessed as number of rotation per 10 mins at 21.86 mg/kg, po. Format: functional.
The subject of data set [6] is Rattus norvegicus. The data set is described as follows: Antiparkinsonian activity in 6-hydroxydopamine lesioned Wistar rat assessed as duration of rotation per 10 mins at 21.86 mg/kg, po. Format: functional. The procedure, abridged:
as §1

Data set [7] deals with Rattus norvegicus. Put plainly: Antiparkinsonian activity in 6-hydroxydopamine lesioned Wistar rat assessed as area under curve measured as number of rotation per 10 mins at 22.75 mg/kg, po. In kind it is functional. The procedure, abridged: as §3
The test system of data set [8] is Rattus norvegicus. Put plainly: Antiparkinsonian activity in 6-hydroxydopamine lesioned Wistar rat assessed as number of rotation per 10 mins at 22.75 mg/kg, po. Format: functional.
The test system of data set [9] is Rattus norvegicus. The data set is described as follows: Antiparkinsonian activity in 6-hydroxydopamine lesioned Wistar rat assessed as duration of rotation per 10 mins at 22.75 mg/kg, po. Format: functional. The method in brief: as §1
The test system of data set [10] is Rattus norvegicus. The data set is described as follows: Antiparkinsonian activity in 6-hydroxydopamine lesioned Wistar rat assessed as duration of rotation per 10 mins at 21.81 mg/kg, po. In kind it is functional. The method in brief: as §1
The subject of data set [11] is Rattus norvegicus. Put plainly: Antiparkinsonian activity in 6-hydroxydopamine lesioned Wistar rat assessed as number of rotation per 10 mins at 21.81 mg/kg, po. Format: functional.
Data set [12] relates to Rattus norvegicus. The data set is described as follows: Antiparkinsonian activity in 6-hydroxydopamine lesioned Wistar rat assessed as area under curve measured as number of rotation per 10 mins at 21.81 mg/kg, po. In kind it is functional. The method in brief: as §3
The test system of data set [13] is Rattus norvegicus. The data set is described as follows: Antiparkinsonian activity in 6-hydroxydopamine lesioned Wistar rat assessed as number of rotation per 10 mins at 23.89 mg/kg, po. In kind it is functional.
Data set [14] deals with Rattus norvegicus. Put plainly: Cmax in Wistar rat at 23.9 mg/kg, po assessed as L-dopa level. In kind it is ADME, organism-based. Details: dose 23.9 mg/kg, route oral. The note with it: in vivo. The procedure, abridged:
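Naïve male Wistar rats (250–500 g), fasted overnight, dosed orally in 0.9% saline with benserazide (10 mg/kg) at dose equivalent to 12.5 mg/kg L-dopa. Heparinised tail-vein blood at various times; plasma extracted with 20% TFA in 10 mM metabisulphite with warfarin internal standard; L-dopa quantified by LC-MS/MS (positive ESI) against plasma standard curve 0.39–50 µM.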

Data set [15] deals with Rattus norvegicus. Put plainly: AUC (0 to 4 hrs) in Wistar rat at 23.9 mg/kg, po assessed as L-dopa level. In kind it is ADME, organism-based, Plasma. Details: time < 4 hr, dose 23.9 mg/kg, route oral. The note with it: in vivo. The procedure, abridged:
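Naïve male Wistar rats (250–500 g), fasted overnight, dosed with compound in 0.9% saline together with benserazide (10 mg/kg), at a dose molar-equivalent to 12.5 mg/kg L-dopa. Heparinised tail-vein blood was sampled at intervals and the plasma stored at −80 °C. L-dopa was extracted with 20% TFA/10 mM metabisulphite plus warfarin internal standard and quantified by LC-MS/MS (positive ESI) against plasma standard curves.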

The subject of data set [16] is Rattus norvegicus. The data set is described as follows: Antiparkinsonian activity in 6-hydroxydopamine lesioned Wistar rat assessed as duration of rotation per 10 mins at 23.89 mg/kg, po. In kind it is functional. The method in brief:
as §1

Data set [17] deals with Rattus norvegicus. The data set is described as follows: Antiparkinsonian activity in 6-hydroxydopamine lesioned Wistar rat assessed as area under curve measured as number of rotation per 10 mins at 23.89 mg/kg, po. In kind it is functional. The procedure, abridged: as §3
The test system of data set [18] is Rattus norvegicus. Put plainly: Antiparkinsonian activity in 6-hydroxydopamine lesioned Wistar rat assessed as number of rotation per 10 mins at 12.5 mg/kg, po. Format: functional. The method in brief:
as §2

In data set [19] the test system is Rattus norvegicus. Put plainly: Antiparkinsonian activity in 6-hydroxydopamine lesioned Wistar rat assessed as duration of rotation per 10 mins at 12.5 mg/kg, ip. In kind it is functional. The note with it: route intraperitoneal. The procedure, abridged:
as §1

Data set [20] relates to Rattus norvegicus. The data set is described as follows: Antiparkinsonian activity in 6-hydroxydopamine lesioned Wistar rat assessed as number of rotation per 10 mins at 12.5 mg/kg, ip. The note with it: route intraperitoneal. Format: functional. The procedure, abridged:
as §2

Data set [21] relates to Rattus norvegicus. Put plainly: Antiparkinsonian activity in 6-hydroxydopamine lesioned Wistar rat assessed as area under curve measured as number of rotation per 10 mins at 12.5 mg/kg, ip. In kind it is functional. Particulars: route intraperitoneal. The method in brief: as §3
Data set [22] deals with Rattus norvegicus. The data set is described as follows: Antiparkinsonian activity in 6-hydroxydopamine lesioned Wistar rat assessed as duration of rotation per 10 mins at 12.5 mg/kg, po. Format: functional. The procedure, abridged:
as §1

Data set [23] has as its system Rattus norvegicus. Put plainly: Antiparkinsonian activity in 6-hydroxydopamine lesioned Wistar rat assessed as area under curve measured as number of rotation per 10 mins at 12.5 mg/kg, po. In kind it is functional. The method in brief: as §3

`CNC(=O)[C@@H](N)Cc1ccc(OC(C)=O)c(OC(C)=O)c1.Cl`: in the data set on Rattus norvegicus [1], the Time worked out at 0 min. For the same compound, the Activity in the data set on Rattus norvegicus [2] was found to be 1; in the data set on Rattus norvegicus [3], 26.

As to `CCNC(=O)[C@@H](N)Cc1ccc(OC(C)=O)c(OC(C)=O)c1.Cl`, the Activity in the data set on Rattus norvegicus [4] amounted to 20; with Rattus norvegicus [5], 6. The Time in the data set with Rattus norvegicus [6] was 3 min.

Regarding `CC(=O)Oc1ccc(C[C@H](N)C(=O)NC(C)C)cc1OC(C)=O.Cl`, the Activity turned out to be 26 with Rattus norvegicus [7] and 2 in the data set with Rattus norvegicus [8]. The Time with Rattus norvegicus [9] came out at 0 min.

In the case of `CC(=O)Oc1ccc(C[C@H](N)C(=O)N(C)C)cc1OC(C)=O.Cl`, the Time with Rattus norvegicus [10] is 0 min. For the same compound, the values for the Activity in the data set with Rattus norvegicus [11] and in the data set with Rattus norvegicus [12] were 1 and 26, respectively.

On to `CCOC(=O)Oc1ccc(C[C@H](N)C(N)=O)cc1OC(=O)OCC.Cl`, for which the Activity in the data set on Rattus norvegicus [13] came to 90; in the data set with Rattus norvegicus [17], 579. Moreover, in the data set on Rattus norvegicus [14], the maximum concentration (Cmax) was 690 ng/mL. In the data set with Rattus norvegicus [15], the AUC came to 95 µg·min/mL. Moreover, the Time with Rattus norvegicus [16] was 153 min.

On to `N[C@@H](Cc1ccc(O)c(O)c1)C(=O)O` [LEVODOPA], for which the Activity in the data set on Rattus norvegicus [18] stood at 71; with Rattus norvegicus [20] it was 104; in the data set with Rattus norvegicus [21], 1021; in the data set with Rattus norvegicus [23] it was 522. For the same compound, the values for the Time in the data set with Rattus norvegicus [19] and in the data set on Rattus norvegicus [22] were 160 min and 119 min, respectively.
